Tested on: not listed separately
Test: Growth inhibition of human NCI-ADR-RES cells at 10 uM after 48 hrs by coulter counter analysis
Assay type: functional
Settings: read-out: GI
Outline: (§1)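 Single-dose NCI 60-line panel screen of test compounds. Cells grown in RPMI 1640 with 10% FBS. Compounds dissolved in DMSO, then diluted in phosphate buffer saline (final DMSO below 1%). Wells run in duplicate at 6 × 10⁴ cells/ml. Controls held PBS and DMSO at matching dilutions. Incubation 48 h at 37 °C under humidified 5% CO2. Cells diluted tenfold in saline and counted by Coulter counter. Percent growth inhibition taken from mean-graph of treated-cell growth.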

Row | SMILES | inhibition of growth at 10 µM
1 | CCOC(=O)c1sc(NC(=O)C(C)N(CC)CC)nc1C (stereo not drawn) | < 10%

Tested on: HCC 2998
Test: Growth inhibition of human HCC2998 cells at 10 uM after 48 hrs by coulter counter analysis
Assay type: functional
Settings: HCC 2998, 48 h, read-out: GI
Outline: as §1

Row | SMILES | inhibition of growth at 10 µM
2 | CCOC(=O)c1sc(NC(=O)C(C)N(CC)CC)nc1C (stereo not drawn) | < 10%

Tested on: MDA-MB-435
Test: Growth inhibition of human MDA-MB-435 cells at 10 uM after 48 hrs by coulter counter analysis
Assay type: functional
Settings: MDA-MB-435, 48 h, read-out: GI
Outline: as §1

Row | SMILES | inhibition of growth at 10 µM
3 | CCOC(=O)c1sc(NC(=O)C(C)N(CC)CC)nc1C (stereo not drawn) | < 10%

Tested on: KM12
Test: Growth inhibition of human KM12 cells at 10 uM after 48 hrs by coulter counter analysis
Assay type: functional
Settings: KM12, 48 h, read-out: GI
Outline: as §1

Row | SMILES | inhibition of growth at 10 µM
4 | CCOC(=O)c1sc(NC(=O)C(C)N(CC)CC)nc1C (stereo not drawn) | < 10%

Tested on: SN12C
Test: Growth inhibition of human SN12C cells at 10 uM after 48 hrs by coulter counter analysis
Assay type: functional
Settings: read-out: GI
Outline: as §1

Row | SMILES | inhibition of growth at 10 µM
5 | CCOC(=O)c1sc(NC(=O)C(C)N(CC)CC)nc1C (stereo not drawn) | < 10%

Tested on: HCT-15
Test: Growth inhibition of human HCT15 cells at 10 uM after 48 hrs by coulter counter analysis
Assay type: functional
Settings: HCT-15, 48 h, read-out: GI
Outline: as §1

Row | SMILES | inhibition of growth at 10 µM
6 | CCOC(=O)c1sc(NC(=O)C(C)N(CC)CC)nc1C (stereo not drawn) | < 10%

Tested on: M14
Test: Growth inhibition of human M14 cells at 10 uM after 48 hrs by coulter counter analysis
Assay type: functional
Settings: M14, 48 h, read-out: GI
Outline: as §1

Row | SMILES | inhibition of growth at 10 µM
7 | CCOC(=O)c1sc(NC(=O)C(C)N(CC)CC)nc1C (stereo not drawn) | < 10%

Tested on: Malme-3M
Test: Growth inhibition of human MALME-3M cells at 10 uM after 48 hrs by coulter counter analysis
Assay type: functional
Settings: read-out: GI
Outline: as §1

Row | SMILES | inhibition of growth at 10 µM
8 | CCOC(=O)c1sc(NC(=O)C(C)N(CC)CC)nc1C (stereo not drawn) | < 10%

Tested on: OVCAR-8
Test: Growth inhibition of human OVCAR8 cells at 10 uM after 48 hrs by coulter counter analysis
Assay type: functional
Settings: OVCAR-8, 48 h, read-out: GI
Outline: as §1

Row | SMILES | inhibition of growth at 10 µM
9 | CCOC(=O)c1sc(NC(=O)C(C)N(CC)CC)nc1C (stereo not drawn) | < 10%

Tested on: NCI-H226
Test: Growth inhibition of human NCI-H226 cells at 10 uM after 48 hrs by coulter counter analysis
Assay type: functional
Settings: NCI-H226, 48 h, read-out: GI
Outline: as §1

Row | SMILES | inhibition of growth at 10 µM
10 | CCOC(=O)c1sc(NC(=O)C(C)N(CC)CC)nc1C (stereo not drawn) | < 10%

Tested on: HOP-92
Test: Growth inhibition of human HOP92 cells at 10 uM after 48 hrs by coulter counter analysis
Assay type: functional
Settings: HOP-92, 48 h, read-out: GI
Outline: as §1

Row | SMILES | inhibition of growth at 10 µM
11 | CCOC(=O)c1sc(NC(=O)C(C)N(CC)CC)nc1C (stereo not drawn) | < 10%

Tested on: MCF7
Test: Growth inhibition of human MCF7 cells at 10 uM after 48 hrs by coulter counter analysis
Assay type: functional
Settings: MCF7, 48 h, read-out: GI
Outline: as §1

Row | SMILES | inhibition of growth at 10 µM
12 | CCOC(=O)c1sc(NC(=O)C(C)N(CC)CC)nc1C (stereo not drawn) | < 10%

Tested on: RPMI-8226
Test: Growth inhibition of human RPMI8226 cells at 10 uM after 48 hrs by coulter counter analysis
Assay type: functional
Settings: RPMI-8226, 48 h, read-out: GI
Outline: as §1

Row | SMILES | inhibition of growth at 10 µM
13 | CCOC(=O)c1sc(NC(=O)C(C)N(CC)CC)nc1C (stereo not drawn) | < 10%

Tested on: SF-268
Test: Growth inhibition of human SF268 cells at 10 uM after 48 hrs by coulter counter analysis
Assay type: functional
Settings: SF-268, 48 h, read-out: GI
Outline: as §1

Row | SMILES | inhibition of growth at 10 µM
14 | CCOC(=O)c1sc(NC(=O)C(C)N(CC)CC)nc1C (stereo not drawn) | < 10%

Tested on: UO-31
Test: Growth inhibition of human UO31 cells at 10 uM after 48 hrs by coulter counter analysis
Assay type: functional
Settings: UO-31, 48 h, read-out: GI
Outline: (§2)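 Single-dose screen in the NCI 60 cell line panel. Cells grown in RPMI 1640 with 10% FBS. Compounds dissolved in DMSO and diluted in phosphate buffered saline, final DMSO under 1%. Duplicate wells seeded from culture at 6 × 10⁴ cells/ml. Incubated 48 h at 37 °C, humidified, 5% CO2. Cells diluted tenfold in saline and Coulter-counted. Percent growth inhibition computed against PBS/DMSO controls.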

Row | SMILES | inhibition of growth at 10 µM
15 | CCOC(=O)c1sc(NC(=O)C(C)N(CC)CC)nc1C (stereo not drawn) | < 10%

Tested on: UACC-62
Test: Growth inhibition of human UACC62 cells at 10 uM after 48 hrs by coulter counter analysis
Assay type: functional
Settings: UACC-62, 48 h, read-out: GI
Outline: as §2

Row | SMILES | inhibition of growth at 10 µM
16 | CCOC(=O)c1sc(NC(=O)C(C)N(CC)CC)nc1C (stereo not drawn) | < 10%

Tested on: NCI-H522
Test: Growth inhibition of human NCI-H522 cells at 10 uM after 48 hrs by coulter counter analysis
Assay type: functional
Settings: NCI-H522, 48 h, read-out: GI
Outline: as §1

Row | SMILES | inhibition of growth at 10 µM
17 | CCOC(=O)c1sc(NC(=O)C(C)N(CC)CC)nc1C (stereo not drawn) | < 10%

Tested on: IGROV-1
Test: Growth inhibition of human IGROV1 cells at 10 uM after 48 hrs by coulter counter analysis
Assay type: functional
Settings: IGROV-1, 48 h, read-out: GI
Outline: as §1

Row | SMILES | inhibition of growth at 10 µM
18 | CCOC(=O)c1sc(NC(=O)C(C)N(CC)CC)nc1C (stereo not drawn) | < 10%
